Laboratory results from ChEMBL document CHEMBL3785077 (J Med Chem, 2016).
Active and inactive are the calls of the source. The rule behind the calls is not given here.

Legend:
Cholinesterase [1] = molecular target: T1, Cholinesterase (Equus caballus, UniProt P81908); test: Inhibition of equine serum butyrylcholinesterase using […] as substrate preincubated for 30 mins followed by substrate addition measured after 2.5 mins by Ellman's spectrophotometric method
Method in brief: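 Ellman assay at 25 °C in phosphate buffer pH 8.0. Enzyme (AChE from human erythrocytes, BChE from equine or human serum; 2.5 units/mL stock with 2 mg/mL BSA) and DTNB (0.3 mM in assay) preincubated with compound from ethanol stocks (1 nM−1 mM in assay). Ethanol control, triplicates, IC50 from activity vs log concentration.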

Acetylcholinesterase [2] = molecular target: T2, Acetylcholinesterase (Homo sapiens, UniProt P22303); test: Inhibition of human acetylcholinesterase using […] as substrate at 100 uM preincubated for 4.5 mins followed by substrate addition measured after 2.5 mins by Ellman's spectrophotometric method
Cholinesterase [3] = molecular target: T1, Cholinesterase; test: Inhibition of equine serum butyrylcholinesterase using […] as substrate preincubated for 4.5 mins followed by substrate addition measured after 2.5 mins by Ellman's spectrophotometric method
Method in brief: (§1)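 Ellman assay at 25 °C in phosphate buffer pH 8.0. Enzyme (AChE from human erythrocytes, BChE from equine or human serum; 2.5 units/mL stock with 2 mg/mL BSA) and DTNB (0.3 mM in assay) preincubated with compound from ethanol stocks (1 nM−1 mM in assay). Acetyl- or butyrylthiocholine added (452 μM in assay), absorbance at 412 nm after 2.5 min. Ethanol control, triplicates, IC50 from activity vs log concentration.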

Acetylcholinesterase [4] = molecular target: T2, Acetylcholinesterase; test: Inhibition of human acetylcholinesterase using […] as substrate at 500 uM preincubated for 4.5 mins followed by substrate addition measured after 2.5 mins by Ellman's spectrophotometric method
[5] = molecular target: Cholinesterase (Equus caballus) (UniProt P81908); test: Pseudo-irreversible inhibition of equine serum butyrylcholinesterase assessed as apparent affinity between enzyme and inhibitor at equilibrium state using p-nitrophenyl butyrate as substrate preincubated for 5 to 40 mins followed by substrate addition by double reciprocal plot analysis
[6] = molecular target: Cholinesterase (Equus caballus) (UniProt P81908); test: Pseudo-irreversible inhibition of equine serum butyrylcholinesterase assessed as carbamoylation rate of inhibitor from reversible enzyme inhibitor complex to carbamoylated enzyme using p-nitrophenyl butyrate as substrate preincubated for 5 to 40 mins followed by substrate addition by double reciprocal plot analysis
[7] = molecular target: Cholinesterase (Equus caballus) (UniProt P81908); test: Pseudo-irreversible inhibition of equine serum butyrylcholinesterase assessed as ratio of carbamoylation rate of inhibitor to apparent affinity between enzyme and inhibitor at equilibrium state using p-nitrophenyl butyrate as substrate preincubated for 5 to 40 mins followed by substrate addition by double reciprocal plot analysis
Acetylcholinesterase [8] = molecular target: T2, Acetylcholinesterase; test: Inhibition of human acetylcholinesterase using […] as substrate preincubated for 4.5 mins followed by substrate addition measured after 2.5 mins by Ellman's spectrophotometric method; method in brief: as §1
[9] = Antioxidant activity assessed as trolox equivalents of AAPH radical scavenging activity preincubated for 15 mins followed by AAPH addition measured every 60 secs for 90 mins by ORAC assay; assay type: physicochemical; settings: 1.5 h
Method in brief: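 ORAC-FL: compound (1−5 μM) with fluorescein (300 nM final) in 75 mM phosphate buffer pH 7.4, 15 min at 37 °C, then AAPH (12 mM final). Fluorescence read every 60 s for 90 min (ex 485/em 535 nm). […] Samples in quadruplicate, ≥4 independent runs.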

[10] = Neurotoxicity against mouse HT22 cells assessed as cell viability at 1 and 5 uM after 24 hrs by MTT assay; assay type: toxicity, cell-based; settings: ht-22, 24 h
Method in brief: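 HT-22 murine hippocampal cells grown in high-glucose DMEM plus 10% heat-inactivated FCS at 37 °C, 5% CO2. After 24 h culture in plates, treated 24 h with compound (DMSO ≤0.1% final) without glutamate. Viability read by MTT (3 h), SDS lysis buffer pH 4.1, absorbance at 560 nm, given as percent of untreated control.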

HT-22 [11] = test: Neuroprotective activity against glutamate-induced oxycytotic cell death in mouse HT22 cells assessed as cell viability at 5 uM after 24 hrs by MTT assay; assay type: functional, cell-based
Method in brief: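 Murine hippocampal HT-22 cells in high-glucose DMEM with 10% heat-inactivated FCS, 37 °C, 5% CO2. […] MTT (4 mg/mL in PBS, diluted 1:10 in medium) for 3 h, lysis in 10% SDS pH 4.1, absorbance 560 nm; viability as % of untreated cells.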

Acetylcholinesterase [12] = molecular target: T2, Acetylcholinesterase; test: Inhibition of human acetylcholinesterase using […] as substrate at 10 uM preincubated for 4.5 mins followed by substrate addition measured after 2.5 mins by Ellman's spectrophotometric method
[13] = Neurotoxicity against mouse HT22 cells assessed as cell viability up to 10 uM after 24 hrs by MTT assay; assay type: toxicity, cell-based, HT-22; settings: read-out: Activity
Method in brief: (§2)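 Murine hippocampal HT-22 cells in high-glucose DMEM with 10% heat-inactivated FCS, 37 °C, 5% CO2. […] MTT 3 h, SDS lysis, absorbance at 560 nm, viability as % of untreated cells.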

HT-22 [14] = test: Neuroprotective activity against glutamate-induced oxycytotic cell death in mouse HT22 cells assessed as cell viability at 5 to 25 uM after 24 hrs by MTT assay; assay type: functional, cell-based; method in brief: as §2

T2 sequence (P22303 whole entry): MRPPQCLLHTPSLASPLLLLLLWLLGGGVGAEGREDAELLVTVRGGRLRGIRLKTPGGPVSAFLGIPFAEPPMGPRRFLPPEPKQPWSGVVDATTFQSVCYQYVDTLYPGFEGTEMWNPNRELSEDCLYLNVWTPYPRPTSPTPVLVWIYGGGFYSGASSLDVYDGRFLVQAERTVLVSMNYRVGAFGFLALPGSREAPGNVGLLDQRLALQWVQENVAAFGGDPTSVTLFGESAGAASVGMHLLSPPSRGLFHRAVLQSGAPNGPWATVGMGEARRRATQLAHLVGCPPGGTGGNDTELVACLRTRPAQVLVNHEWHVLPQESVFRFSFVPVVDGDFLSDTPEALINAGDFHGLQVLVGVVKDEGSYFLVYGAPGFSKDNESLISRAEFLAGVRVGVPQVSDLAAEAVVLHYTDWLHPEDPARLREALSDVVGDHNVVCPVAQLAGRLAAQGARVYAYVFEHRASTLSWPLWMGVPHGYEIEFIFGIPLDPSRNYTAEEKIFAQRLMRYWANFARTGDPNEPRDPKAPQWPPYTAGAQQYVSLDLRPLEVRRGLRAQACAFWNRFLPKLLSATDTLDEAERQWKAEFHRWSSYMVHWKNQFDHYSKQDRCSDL
T1 sequence (P81908 whole entry): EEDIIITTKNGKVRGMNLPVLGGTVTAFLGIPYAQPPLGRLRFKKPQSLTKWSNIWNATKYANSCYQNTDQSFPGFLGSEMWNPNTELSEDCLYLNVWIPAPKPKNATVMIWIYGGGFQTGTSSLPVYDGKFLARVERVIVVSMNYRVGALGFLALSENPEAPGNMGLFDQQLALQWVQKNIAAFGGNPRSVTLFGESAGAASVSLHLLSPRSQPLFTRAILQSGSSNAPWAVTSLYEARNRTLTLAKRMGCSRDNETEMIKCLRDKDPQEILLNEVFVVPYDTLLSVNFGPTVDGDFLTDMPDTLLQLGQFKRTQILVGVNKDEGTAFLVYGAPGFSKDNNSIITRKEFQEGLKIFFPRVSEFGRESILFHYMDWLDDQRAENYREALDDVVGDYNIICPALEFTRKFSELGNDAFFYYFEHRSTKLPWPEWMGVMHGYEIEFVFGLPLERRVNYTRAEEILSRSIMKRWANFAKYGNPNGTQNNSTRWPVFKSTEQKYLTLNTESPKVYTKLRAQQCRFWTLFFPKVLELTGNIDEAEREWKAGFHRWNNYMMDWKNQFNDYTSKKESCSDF
Chain of Cholinesterase (Equus caballus) (P81908 whole entry): as above

Row | SMILES | IC50 (Cholinesterase [1]) | inhibition (Acetylcholinesterase [2]) | IC50 (Cholinesterase [3]) | IC50 (Acetylcholinesterase [8]) | other results
1 | CCCCCCCNC(=O)Oc1ccc2c(c1)CN(C)C(c1ccncc1)N2C (stereo unspecified) | 0.723 µM | 16% |  |  | 
2 | CCCCCCCNC(=O)Oc1ccc2c(c1)CN(C)C(c1ccc(C)cc1)N2C (stereo unspecified) | 0.231 µM | 9% |  |  | 
3 | CCCCCCCNC(=O)Oc1ccc2c(c1)CN(C)C(c1ccsc1)N2C (stereo unspecified) | 0.022 µM | 13% |  |  | 
4 | CN1Cc2cc(O)ccc2N(C)C1c1ccsc1 (stereo unspecified) |  |  | 194 µM |  | inhibition (Acetylcholinesterase [4]): 52%
5 | CCCCCCCNC(=O)Oc1ccc2c(c1)CN(C(C)C)C(c1ccccc1)N2C (stereo unspecified) | 0.021 µM | 33% |  |  | K [5]: 186 nM; K [6]: 0.16 min⁻¹; Ratio [7]: 0.86 µM⁻¹ min⁻¹
6 | CCCCCCCNC(=O)Oc1ccc2c(c1)CN(C)C(c1cccc(C)c1)N2C (stereo unspecified) | 0.199 µM | 27% |  |  | 
7 | CN1Cc2cc(O)ccc2N(C)C1c1cccs1 (stereo unspecified) |  |  | 63.2 µM | 226 µM | Activity [9]: 3.4 equiv; Activity [10]: Non-toxic; Activity (HT-22 [11]): Active
8 | CCCCCCCNC(=O)Oc1ccc2c(c1)CN(C)C(c1ccccc1C)N2C (stereo unspecified) | 0.251 µM |  |  |  | inhibition (Acetylcholinesterase [12]): 18%
9 | CCCCCCCNC(=O)Oc1ccc2c(c1)CN(CCC)C(c1ccccc1)N2C (stereo unspecified) | 0.04 µM | 46% |  |  | 
10 | CN1Cc2cc(O)ccc2N(C)C1c1cccnc1 (stereo unspecified) |  |  | 70.7 µM |  | inhibition (Acetylcholinesterase [4]): 61%
11 | CCCCCCCNC(=O)Oc1ccc2c(c1)CN(C)C(c1ccc3ccccc3c1)N2C (stereo unspecified) | 0.374 µM |  |  |  | inhibition (Acetylcholinesterase [12]): 5%
12 | COc1cccc(C2N(C)Cc3cc(O)ccc3N2C)c1 (stereo unspecified) |  |  | 7.8 µM |  | inhibition (Acetylcholinesterase [4]): 61%
13 | CN1Cc2cc(O)ccc2N(C)C1c1cc[nH]c1 (stereo unspecified) |  |  | 15.3 µM | 116 µM | 
14 | CC(C)N1Cc2cc(O)ccc2N(C)C1c1ccccc1 (stereo unspecified) |  |  | 55.8 µM | 253 µM | 
15 | CCCCCCCNC(=O)Oc1ccc2c(c1)CN(C)C(c1cccnc1)N2C (stereo unspecified) | 0.565 µM | 18% |  |  | 
16 | Cc1ccccc1C1N(C)Cc2cc(O)ccc2N1C (stereo unspecified) |  |  | 92.4 µM | 143 µM | 
17 | Oc1ccc2nc(-c3ccccc3)ncc2c1 |  |  | 98.1 µM |  | inhibition (Acetylcholinesterase [4]): 20%
18 | CN1Cc2cc(O)ccc2N(C)C1c1ccccc1 (stereo unspecified) |  |  | 39.9 µM | 327 µM | Activity [9]: 3 equiv; Activity [10]: Non-toxic; Activity (HT-22 [11]): Active
19 | CCCN1Cc2cc(O)ccc2N(C)C1c1ccccc1 (stereo unspecified) |  |  | 22.8 µM | 279 µM | 
20 | CCCCCCCNC(=O)Oc1ccc2c(c1)CN(C)C(c1ccccc1OC)N2C (stereo unspecified) | 0.238 µM |  |  |  | inhibition (Acetylcholinesterase [12]): 47%
21 | Cc1ccc(C2N(C)Cc3cc(O)ccc3N2C)cc1 (stereo unspecified) |  |  | 22.6 µM | 110 µM | 

Row | SMILES | IC50 (Cholinesterase [1]) | inhibition (Acetylcholinesterase [2]) | IC50 (Cholinesterase [3]) | IC50 (Acetylcholinesterase [8]) | other results
22 | CCCCCCCNC(=O)Oc1ccc2c(c1)CN(C)C(c1ccc(OC)cc1)N2C (stereo unspecified) | 0.875 µM | 14% |  |  | K [5]: 1200 nM; K [6]: 0.24 min⁻¹; Ratio [7]: 0.2 µM⁻¹ min⁻¹; Activity [9]: 0.5 equiv; viability at 24 h [13]: > 80%; Activity (HT-22 [14]): Active
23 | CN1Cc2cc(O)ccc2N(C)C1c1c(Cl)cccc1Cl (stereo unspecified) |  |  | 7.1 µM | 13.5 µM | 
24 | CN1Cc2cc(O)ccc2N(C)C1c1ccc(F)cc1 (stereo unspecified) |  |  | 58.9 µM | 143 µM | 
25 | CN1Cc2cc(O)ccc2N(C)C1c1ccc(Cl)cc1 (stereo unspecified) |  |  | 13.8 µM | 236 µM | 
26 | COc1ccccc1C1N(C)Cc2cc(O)ccc2N1C (stereo unspecified) |  |  | 9.9 µM | 193 µM | 
27 | Cc1cccc(C2N(C)Cc3cc(O)ccc3N2C)c1 (stereo unspecified) |  |  | 17.4 µM | 437 µM | 
28 | CN1Cc2cc(O)ccc2N(C)C1c1cccc2ccccc12 (stereo unspecified) |  |  | 2.8 µM | 342 µM | 
29 | CN1Cc2cc(O)ccc2N(C)C1c1ccncc1 (stereo unspecified) |  |  | 2.1 µM | 242 µM | 
30 | CCCCCCCNC(=O)Oc1ccc2nc(-c3ccccc3)ncc2c1 | 1.8 µM | 22% |  |  | K [5]: 1060 nM; K [6]: 0.14 min⁻¹; Ratio [7]: 0.13 µM⁻¹ min⁻¹
31 | CCCCCCCNC(=O)Oc1ccc2c(c1)CN(C)C(c1ccc(C(F)(F)F)cc1)N2C (stereo unspecified) | 2.7 µM | 59% |  |  | K [5]: 756 nM; K [6]: 0.05 min⁻¹; Ratio [7]: 0.07 µM⁻¹ min⁻¹
32 | CN1Cc2cc(O)ccc2N(C)C1c1cccc(Cl)c1 (stereo unspecified) |  |  | 2.1 µM | 242 µM | 
33 | CCCCCCCNC(=O)Oc1ccc2c(c1)CN(C)C(c1c(Cl)cccc1Cl)N2C (stereo unspecified) | 0.531 µM |  |  |  | inhibition (Acetylcholinesterase [12]): 33%; K [5]: 4120 nM; K [6]: 0.23 min⁻¹; Ratio [7]: 0.06 µM⁻¹ min⁻¹
34 | CCCCCCCNC(=O)Oc1ccc2c(c1)CN(C)C(c1ccoc1)N2C (stereo unspecified) | 0.083 µM | 12% |  |  | 
35 | CN1Cc2cc(O)ccc2N(C)C1c1ccc(C(F)(F)F)cc1 (stereo unspecified) |  |  | 64.6 µM |  | 
36 | CN1Cc2cc(O)ccc2N(C)C1c1ccoc1 (stereo unspecified) |  |  | 196 µM | 342 µM | 
37 | CCCCCCCNC(=O)Oc1ccc2c(c1)CN(C)C(c1ccccc1Cl)N2C (stereo unspecified) | 0.474 µM |  |  |  | inhibition (Acetylcholinesterase [12]): 48%
38 | CCCCCCCNC(=O)Oc1ccc2c(c1)CN(C)C(c1cccc(OC)c1)N2C (stereo unspecified) | 0.208 µM | 10% |  |  | K [5]: 622 nM; K [6]: 0.18 min⁻¹; Ratio [7]: 0.29 µM⁻¹ min⁻¹
39 | CCCCCCCNC(=O)Oc1ccc2c(c1)CN(C)C(c1ccc(Cl)cc1)N2C (stereo unspecified) | 0.115 µM | 24% |  |  | 
40 | CN1Cc2cc(O)ccc2N(C)C1c1ccccc1Cl (stereo unspecified) |  |  | 56 µM |  | inhibition (Acetylcholinesterase [4]): 60%
41 | CCCCCCCNC(=O)Oc1ccc2c(c1)CN(C)C(c1cccc3ccccc13)N2C (stereo unspecified) | 36.2 µM |  |  |  | inhibition (Acetylcholinesterase [12]): 8%; K [5]: 15.6 nM; K [6]: 0.03 min⁻¹; Ratio [7]: 1.92 µM⁻¹ min⁻¹
42 | CCCCCCCNC(=O)Oc1ccc2c(c1)CN(C)C(c1cccc(Cl)c1)N2C (stereo unspecified) | 0.096 µM | 39% |  |  | K [5]: 227 nM; K [6]: 0.16 min⁻¹; Ratio [7]: 0.7 µM⁻¹ min⁻¹
